The record followed here is ChEMBL document CHEMBL2321690, “New betulinic acid derivatives for bevirimat-resistant human immunodeficiency virus type-1” (J Med Chem, 2013).

For data set [1], the system named is Human immunodeficiency virus 1. Briefly: Antiviral activity against 0.001 MOI bevirimat-resistant Human immunodeficiency virus 1 NL4-3 harboring gag V362I mutant infected in human MT4 cells assessed as inhibition of viral replication measured 4 days post infection by ELISA. The data set is classed as functional, organism-based. The note with it: Human immunodeficiency virus 1, NL4-3, MT4, 96 h. Summed up:
(§1)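 Mutations introduced into pNL4-3 by site-directed mutagenesis. MT4 cells infected with wild-type NL4-3 or resistant variant at 0.001 TCID50/cell in presence of graded compound concentrations. Supernatant p24 measured by ELISA on day 4 post-infection. IC50 is the concentration reducing p24 by 50%, reported as mean ± SD with the number of tests given per value.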

The test system of data set [2] is Human immunodeficiency virus 1. Nature of the data set: Antiviral activity against 0.001 MOI bevirimat-resistant Human immunodeficiency virus 1 NL4-3 harboring gag T371 deletion mutant infected in human MT4 cells assessed as inhibition of viral replication measured 4 days post infection by ELISA. The settings on record: Human immunodeficiency virus 1, NL4-3, MT4, 96 h. It counts as functional, organism-based. Summed up:
as §1
For orientation: An ELISA detects its analyte on a solid surface through an enzyme-linked reagent.

In another data set the test system is COS. Nature of the data set: (§2) Inhibition of wild type Human immunodeficiency virus 1 NL4-3 envelope glycoprotein gp160-mediated cell-cell fusion between virus-infected monkey COS cells to human TZM-bl cells after 24 hrs by luciferase reporter gene assay. It counts as cell-based. Summed up: (§3)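 COS cells (1 × 10^6 cells/mL) electroporated (950 µF, 150 V) with vector expressing NL4-3 Env and tat, then cultured one day. Mixed with TZM-bl cells with inhibitor over a 1–10000 nM range. Luciferase (RLU) in fused cells read 24 h after mixing, expressed as % of no-compound fusion. Points are mean ± SD of three tests.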

For data set [3], the system named is Human immunodeficiency virus 1. Briefly: Antiviral activity against wild type Human immunodeficiency virus 1 NL4-3 infected in human 293T cells assessed as inhibition of CA-SP1 cleavage measured 2 days post infection by Western blotting analysis. The data set is classed as functional, organism-based. In outline: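 293T cells transfected with pNL4-3 proviral plasmid and cultured with compounds. Culture supernatant collected 2 days after transfection. Western blot with anti-p24 monoclonal antibody (hybridoma 183-H12-5C) detected CA-SP1 (p25) accumulation, taken as the measure of blocked CA-SP1 cleavage.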
In general terms: A western blot detects proteins with antibodies after separation by electrophoresis.

Data set [4] relates to Human immunodeficiency virus 1. Briefly: Antiviral activity against 0.001 MOI wild type Human immunodeficiency virus 1 NL4-3 infected in human MT4 cells assessed as inhibition of viral replication measured 4 days post infection by ELISA. The data set is classed as functional, organism-based. The note with it: Human immunodeficiency virus 1, NL4-3, MT4, 96 h. In outline: as §1

The test system of data set [5] is Human immunodeficiency virus 1. Nature of the data set: Antiviral activity against bevirimat-resistant Human immunodeficiency virus 1 NL4-3 harboring gag V370A mutant infected in human 293T cells assessed as inhibition of CA-SP1 cleavage measured 2 days post infection by Western blotting analysis. It counts as functional, organism-based. In outline:
(§4)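 Provirus plasmids (pNL4-3/V370A, pNL4-3/V362I, with pNL4-3 alongside) transfected into 293T cells, and virus produced in presence of compound. Supernatant virus harvested two days after transfection. Western blot with anti-p24 monoclonal antibody (183-H12-5C) to detect accumulation of CA-SP1 (p25), indicating inhibited CA-SP1 cleavage.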

A further data set concerns MT4. Nature of the data set: Cytotoxicity against human MT4 cells for 4 days. The settings on record: mt4, 96 h. The data set is classed as cell-based. In outline: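 MT4 cells cultured with various compound concentrations for 4 days. Viability read by a CytoTox-Glo luminescent cytotoxicity assay. CC50 is the concentration reducing viable cells by 50%.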
For data set [6], the system named is Human immunodeficiency virus 1. Briefly: Antiviral activity against 0.001 MOI bevirimat-resistant Human immunodeficiency virus 1 NL4-3 harboring gag V370A mutant infected in human MT4 cells assessed as inhibition of viral replication measured 4 days post infection by ELISA. The data set is classed as functional, organism-based. The note with it: Human immunodeficiency virus 1, NL4-3, MT4, 96 h. In outline:
as §1

Data set [7] deals with Human immunodeficiency virus 1. Briefly: Antiviral activity against 0.001 MOI bevirimat-resistant Human immunodeficiency virus 1 NL4-3 harboring gag V370 deletion mutant infected in human MT4 cells assessed as inhibition of viral replication measured 4 days post infection by ELISA. It counts as functional, organism-based. The note with it: Human immunodeficiency virus 1, NL4-3, MT4, 96 h. Summed up:
as §1

The subject of data set [8] is Human immunodeficiency virus 1. Briefly: Antiviral activity against bevirimat-resistant Human immunodeficiency virus 1 NL4-3 harboring gag V362I mutant infected in human 293T cells assessed as inhibition of CA-SP1 cleavage measured 2 days post infection by Western blotting analysis. The data set is classed as functional, organism-based. Summed up: as §4
Data set [9] concerns Human immunodeficiency virus 1. Briefly: Potency index, ratio of bevirimat IC50 to compound IC50 for 0.001 MOI bevirimat-resistant Human immunodeficiency virus 1 NL4-3 harboring gag V370A mutant infected in human MT4 cells. The data set is classed as functional.
Data set [10] can be described thus: as §2. The data set is classed as cell-based. The settings on record: Human immunodeficiency virus 1, NL4-3, COS. In outline:
as §3

Structures are written as SMILES. Activity calls are given as the source filed them. The calls are words filed in the database; no cut-off is given here. Where only a bound is given, the exact number is not on record here.

Take `C=C(C)[C@@H]1CC[C@]2(C(=O)O)CC[C@]3(C)[C@H](CC[C@@H]4[C@@]5(C)CC[C@H](OC(=O)CC(C)(C)C(=O)O)C(C)(C)[C@@H]5CC[C@]43C)[C@@H]12` [BEVIRIMAT]: the IC50 in data set [1] was more than 6800 nM; in data set [2], more than 6800 nM; in data set [4], 76 nM; in data set [6], more than 5000 nM; in [7] it was more than 6800 nM. Further, the inhibition result (in the data set with COS; in data set [5]) was “inactive” throughout. Moreover, in data set [3], the inhibition result was “Active”. In the data set with MT4, this molecule registered a cytotoxic concentration (CC50) of more than 10000 nM.
`C=C(C)[C@@H]1CC[C@]2(C(=O)NCCCCCCCCC(=O)N[C@@H](CCC(N)=O)C(=O)OC)CC[C@]3(C)[C@H](CC[C@@H]4[C@@]5(C)CC[C@H](OC(=O)CC(C)(C)C(=O)O)C(C)(C)[C@@H]5CC[C@]43C)[C@@H]12`: the IC50 in data set [1] is 16 nM; in data set [2], 67 nM; in [4], 9 nM; in data set [6], 160 nM; in [7], 320 nM. In addition, the inhibition entry in data set [8] and in data set [5] was “Active” each time. Also, the inhibition result with COS was “inactive”. For the same molecule, the CC50 with MT4 is more than 10000 nM. The “Ratio IC50” value in data set [9] is 20.
As to `C=C(C)[C@@H]1CC[C@]2(C(=O)NCCCCCCCNC(C)=O)CC[C@]3(C)[C@H](CC[C@@H]4[C@@]5(C)CC[C@H](O)C(C)(C)[C@@H]5CC[C@]43C)[C@@H]12`, the IC50 in data set [10] is 42 nM.
For the molecule `C=C(C)[C@@H]1CC[C@]2(C(=O)NCCCCCCCCC(=O)N[C@H](C(=O)OC)[C@@H](C)CC)CC[C@]3(C)[C@H](CC[C@@H]4[C@@]5(C)CC[C@H](OC(=O)CC(C)(C)C(=O)O)C(C)(C)[C@@H]5CC[C@]43C)[C@@H]12`, the values for the 50% inhibitory concentration (IC50) in data set [4] and in [6] were 40 nM and 2780 nM, respectively. Also, the CC50 with MT4 was more than 10000 nM.
For `C=C(C)[C@@H]1CC[C@]2(C(=O)NCCCCCCCCC(=O)N[C@H](C(=O)OC)C(C)C)CC[C@]3(C)[C@H](CC[C@@H]4[C@@]5(C)CC[C@H](OC(=O)CC(C)(C)C(=O)O)C(C)(C)[C@@H]5CC[C@]43C)[C@@H]12` the same measures were 10 nM, 1240 nM and more than 10000 nM.
For `C=C(C)[C@@H]1CC[C@]2(C(=O)NCCCCCCCCC(=O)N[C@@H](Cc3ccccc3)C(=O)OC)CC[C@]3(C)[C@H](CC[C@@H]4[C@@]5(C)CC[C@H](OC(=O)CC(C)(C)C(=O)O)C(C)(C)[C@@H]5CC[C@]43C)[C@@H]12` the same measures were 70 nM, 1290 nM and more than 10000 nM.

One may read the IC50 as the concentration at which inhibition is half-maximal. The term CC50 denotes the concentration at which the toxic effect on the cells reaches its halfway point.
